Measurements reported in ChEMBL document CHEMBL1134405 (J Med Chem, 2001).
Each block holds one compound with its values, some of them ahead of it. Calls of active or inactive are those of the source. No cut-off for these calls is given here. Peptide text beside a SMILES is read from it.

Assays:
[1] = target: Glucagon receptor (Rattus norvegicus) (UniProt P30082); assay: Relative binding by measuring competition for glucagon receptor between [125]glucagon and the compound.
How it was run: (§1)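 Incubation 10 min at 30 °C, then ice cooling and filtration on 0.45 μm cellulose acetate, gamma counting. Nonspecific binding taken with 1024 nM unlabeled peptide and subtracted. Read as % inhibition of specific binding. Triplicates, repeated twice.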

[2] = target: T1, Adenylate cyclase (Rattus norvegicus) (UniProt D4A3N4+P26770+Q04400+P26769+Q03343+P40146+Q8CFM9+P21932); assay: Adenylate cyclase activity of the compound, evaluated for the percentage maximum stimulation; assay type: protein assay
How it was run: (§2)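 Rat liver plasma membranes (male Sprague–Dawley, 200–250 g; sucrose-gradient purified), 35 μg protein in 0.1 mL with 1 mM [α-32P]ATP, 5 mM MgCl2, GTP, 1 mM EDTA, 1 mM cAMP plus [3H]cAMP tracer, 25 mM Tris pH 7.5, 0.4% BSA, phosphocreatine/creatine kinase regeneration. Labeled cAMP isolated by sequential Dowex and alumina chromatography.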

Glucagon receptor [3] = target: T2, Glucagon receptor (Rattus norvegicus, UniProt P30082); assay: (§3) Compound was evaluated for its ability to displace radiolabeled glucagon (inactive up to 100 uM)
[4] = pA2 value, a dose-response plot was obtained by determining the response when the concentration of glucagon was varied while the concentration was kept same.
[5] = target: T1, Adenylate cyclase (Rattus norvegicus); assay: Adenylate cyclase activity of the compound, expressed as effective concentration (inactive up to 100 uM); assay type: protein assay
How it was run: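 Adenylate cyclase in rat liver plasma membranes (35 μg protein), in 0.1 mL of 1 mM [α-32P]ATP, 5 mM MgCl2, […], 1 mM EDTA, 1 mM cAMP with [3H]cAMP tracer, 25 mM Tris pH 7.5, 0.4% BSA, plus a phosphocreatine/creatine phosphokinase regenerating system. [32P]cAMP isolated on Dowex and alumina columns.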

[6] = target: T1, Adenylate cyclase (Rattus norvegicus); assay: Maximum stimulation of adenylate cyclase.; assay type: protein assay
[7] = target: Glucagon receptor (Rattus norvegicus) (UniProt P30082); assay: as §3; how it was run: as §1
Adenylate cyclase [8] = assay: Effective concentration required for 50% conversion of [alpha-32P]ATP to cyclic 3',5'-AMP.; assay type: protein assay; how it was run: as §2
Adenylate cyclase [9] = assay: Adenylate cyclase activity of the compound, expressed as effective concentration; assay type: protein assay; how it was run: as §2
[10] = target: T1, Adenylate cyclase (Rattus norvegicus); assay: Relative potency was evaluated by measuring potency for conversion of [alpha-32P]ATP to cyclic 3',5'-AMP relative to glucagon; assay type: protein assay
[11] = target: Glucagon receptor (Rattus norvegicus) (UniProt P30082); assay: Relative binding was evaluated by measuring competition for glucagon receptor between [125I]glucagon and the compound.
Glucagon receptor [12] = target: T2, Glucagon receptor; assay: Compound was evaluated for its ability to displace radiolabeled glucagon; how it was run: as §1
Glucagon receptor [13] = target: T2, Glucagon receptor; assay: IC50 value was expressed for inhibition of [125]glucagon specific binding.; how it was run: as §1

Sequence of Glucagon receptor (Rattus norvegicus) (P30082 whole entry): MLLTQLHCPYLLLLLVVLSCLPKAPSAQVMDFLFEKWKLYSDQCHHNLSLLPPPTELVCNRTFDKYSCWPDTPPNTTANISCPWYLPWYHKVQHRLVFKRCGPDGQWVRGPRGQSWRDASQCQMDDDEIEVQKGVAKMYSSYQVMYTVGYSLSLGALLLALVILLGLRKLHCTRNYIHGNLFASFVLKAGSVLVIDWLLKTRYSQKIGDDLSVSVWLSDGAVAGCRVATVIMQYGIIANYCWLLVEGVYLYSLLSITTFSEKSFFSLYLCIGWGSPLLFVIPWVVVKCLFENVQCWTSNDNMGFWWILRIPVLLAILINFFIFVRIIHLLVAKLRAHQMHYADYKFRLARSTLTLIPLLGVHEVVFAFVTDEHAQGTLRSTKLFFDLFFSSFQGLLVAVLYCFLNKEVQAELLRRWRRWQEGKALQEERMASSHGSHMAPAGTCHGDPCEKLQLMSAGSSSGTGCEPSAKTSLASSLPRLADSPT
T2 sequence (P30082 whole entry): as above

- Relative potency [10]: < 0.0001%
- Relative binding [11]: < 0.0001%
Compound: H-HSQGTF-OH

- Relative potency [10]: 0.0001%
- Relative binding [1]: 0.0001%
Compound: CC(C)C[C@H](NC(=O)[C@H](Cc1ccc(O)cc1)NC(=O)[C@H](CCCCN)NC(=O)[C@H](CO)NC(=O)[C@H](Cc1ccc(O)cc1)NC(=O)[C@H](CC(=O)O)NC(=O)[C@H](CO)NC(=O)[C@@H](NC(=O)[C@H](Cc1ccccc1)NC(=O)[C@@H](NC(=O)CNC(=O)[C@H](CCC(N)=O)NC(=O)[C@H](CO)NC(=O)[C@@H](N)Cc1c[nH]cn1)[C@@H](C)O)[C@@H](C)O)C(=O)N[C@@H](CC(N)=O)C(=O)N[C@@H](CO)C(=O)N[C@@H](CCCN=C(N)N)C(=O)O

- IC50 (Glucagon receptor [12]): 3.75 nM
Compound: CSCC[C@H](NC(=O)[C@H](CC(C)C)NC(=O)[C@H](Cc1c[nH]c2ccccc12)NC(=O)[C@H](CCC(N)=O)NC(=O)[C@@H](NC(=O)[C@H](Cc1ccccc1)NC(=O)[C@H](CC(=O)O)NC(=O)[C@H](CCC(N)=O)NC(=O)[C@H](C)NC(=O)[C@H](CCCN=C(N)N)NC(=O)[C@H](CCCN=C(N)N)NC(=O)[C@H](CO)NC(=O)[C@H](CC(=O)O)NC(=O)[C@H](CC(C)C)NC(=O)[C@H](Cc1ccc(O)cc1)NC(=O)[C@H](CCCCN)NC(=O)[C@H](CO)NC(=O)[C@H](Cc1ccc(O)cc1)NC(=O)[C@H](CCC(=O)O)NC(=O)[C@H](CO)NC(=O)[C@@H](NC(=O)[C@H](Cc1ccccc1)NC(=O)[C@@H](NC(=O)CNC(=O)[C@H](CCC(N)=O)NC(=O)[C@@H](N)CO)[C@@H](C)O)[C@@H](C)O)C(C)C)C(=O)N[C@@H](CC(N)=O)C(=O)N[C@H](C(N)=O)[C@@H](C)O
- pA2 [4]: 7.25

- IC50 (Glucagon receptor [13]): 781 nM
Compound: CSCC[C@H](NC(=O)[C@H](CC(C)C)NC(=O)[C@H](Cc1c[nH]c2ccccc12)NC(=O)[C@H](CCC(N)=O)NC(=O)[C@@H](NC(=O)[C@H](Cc1ccccc1)NC(=O)[C@H](CC(=O)O)NC(=O)[C@H](CCC(N)=O)NC(=O)[C@H](C)NC(=O)[C@H](CCCN=C(N)N)NC(=O)[C@H](CCCN=C(N)N)NC(=O)[C@H](CO)NC(=O)[C@H](CC(=O)O)NC(=O)[C@H](CC(C)C)NC(=O)[C@H](Cc1ccc2ccccc2c1)NC(=O)[C@H](CCCCN)NC(=O)[C@H](CO)NC(=O)[C@H](Cc1ccc(O)cc1)NC(=O)CCCc1ccccc1)C(C)C)C(=O)N[C@@H](CC(N)=O)C(=O)N[C@H](C(N)=O)[C@@H](C)O (HELM PEPTIDE1{[O=C(CCCc1ccccc1)[*:2]].Y.S.K.[O=C([C@H](Cc1ccc2ccccc2c1)N[*:1])[*:2]].L.D.S.R.R.A.Q.D.F.V.Q.W.L.M.N.T.[am]}$$$$V2.0)
- pA2 [4]: 6.7

The next lines start with the compound.

Compound: GLUCAGON [listing 1 of 2 here]
- Relative binding [1]: 100%
- Max stimulation [2]: 100%

Compound: CSCC[C@H](NC(=O)[C@H](CC(C)C)NC(=O)[C@H](Cc1c[nH]c2ccccc12)NC(=O)[C@H](CCC(N)=O)NC(=O)[C@@H](NC(=O)[C@H](Cc1ccccc1)NC(=O)[C@H](CC(=O)O)NC(=O)[C@H](CCC(N)=O)NC(=O)[C@H](C)NC(=O)[C@H](CCCN=C(N)N)NC(=O)[C@H](CCCN=C(N)N)NC(=O)[C@H](CO)NC(=O)[C@H](CC(=O)O)NC(=O)[C@H](CC(C)C)NC(=O)[C@H](Cc1ccc(O)cc1)NC(=O)[C@H](CCCCN=C(N)N)NC(=O)[C@H](CO)NC(=O)[C@H](Cc1ccc(O)cc1)NC(=O)[C@H](CC(=O)O)NC(=O)[C@H](CO)NC(=O)[C@@H](NC(=O)[C@H](Cc1ccccc1)NC(=O)[C@@H](NC(=O)CNC(=O)[C@H](CCC(N)=O)NC(=O)[C@H](CO)NC(=O)[C@H](Cc1c[nH]cn1)Nc1c([N+](=O)[O-])cc([N+](=O)[O-])cc1[N+](=O)[O-])[C@@H](C)O)[C@@H](C)O)C(C)C)C(=O)N[C@@H](CC(N)=O)C(=O)N[C@H](C(=O)O)[C@@H](C)O
- IC50 (Glucagon receptor [3]): 15 nM
- pA2 [4]: 8.16

Compound: H-HSQGTFTSDYS-NH2
- IA [5]: Inactive up to 100 uM
- Max stimulation [6]: 0%
- IA [7]: Inactive up to 100 uM
- Relative binding [1]: 0%

Compound: GLUCAGON [listing 2 of 2 here]
- EC50 (Adenylate cyclase [8]): 8 nM
- EC50 (Adenylate cyclase [9]): 5.9 nM

Compound: H-SQGTTSEYSKYLDSRRAQDFVQWLMNT-NH2
- IC50 (Glucagon receptor [12]): 48 nM
- pA2 [4]: 8.2

Compound: H-TFTSDYSKYLDS-NH2
- IA [5]: Inactive up to 100 uM
- Max stimulation [6]: 0%
- IA [7]: Inactive up to 100 uM
- Relative binding [1]: 0%
